Assay results: ChEMBL document CHEMBL1146041, “Synthesis and SAR of pyrrolotriazine-4-one based Eg5 inhibitors” (Bioorg Med Chem Lett, 2006)

Experiments:
Format in all cases: ADME, organism-based
Parameters in all cases: dose 10 mg/kg
[1] = Half life in mouse at 10 mg/kg; conditions: in vivo
Outline: (§1)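 Mice (n = 3) dosed at 10 mg/kg in 50% PEG400/50% water; pharmacokinetic parameters given as mean ± deviation.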

[2] = Clearance in mouse at 10 mg/kg; conditions: in vivo; outline: as §1
[3] = Mean residence time in mouse at 10 mg/kg; conditions: in vivo; outline: as §1
[4] = Volume of distribution in mouse at 10 mg/kg; conditions: in vivo, read-out: Vdss; outline: as §1

half-life [1]: 4.5 h
clearance [2]: 16 mL/min/kg
MRT [3]: 6.5 h
Vd [4]: 5.9 L/kg
Compound: Cc1ccc(C(=O)N(CCCN)C(c2nn3c(Cl)ccc3c(=O)n2Cc2ccccc2)C2CC2)cc1 (centres undefined)
